Test results as given in ChEMBL document CHEMBL2311422, “Studies on synthesis, stability, release and pharmacodynamic profile of a novel diacerein-thymol prodrug” (Bioorg Med Chem Lett, 2013).
Activity calls are given as the source filed them. The rule behind the calls is not given here.

Experiments:
Rattus norvegicus [1] = assay: Antiarthritic activity against FCA-induced arthritis in Wistar rat assessed as reduction in joint diameter at 6.8 mg/kg, po administered from day 13 post FCA-challenge measured up to day 28 relative to control; type: functional, organism-based; parameters: dose 6.8 mg/kg
How it was run: (§1)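 Male Wistar rats (200–250 g), n = 6 per group. Complete Freund's adjuvant, 0.1 ml, injected sub-plantar into left hind paw on day 1. Oral dosing as 0.25% sodium CMC suspension, days 13–28. Body weight, joint diameter (digital vernier caliper) and paw volume (plethysmometer) recorded on days 0, 3, 7, 12, 15, 19, 21 and 28. Edema inhibition = 1 − (Vt/Vc) × 100, using mean relative paw-volume change versus arthritic controls. Mean ± SEM; two-way ANOVA with Bonferroni post test.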

Rattus norvegicus [2] = assay: Gastrointestinal toxicity against fasted Wistar rat assessed as ulcer index at 68 mg/kg, po (reference value: 1.78 +/- 0.6); type: organism-based; parameters: dose 68 mg/kg, route oral; details: in vivo
Rattus norvegicus [3] = assay: Antiinflammatory activity in Wistar rat assessed as inhibition of FCA-induced paw edema at 6.8 mg/kg, po administered on days 13 post FCA-challenge measured up to days 28 relative to control; type: functional; how it was run: as §1
[4] = n-octanol-phosphate buffer distribution coefficient, log P of the compound at pH 7.4; type: physicochemical
How it was run: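 Shake-flask partitioning between n-octanol and phosphate buffer pH 7.4, with UV spectrophotometric quantification.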

Rattus norvegicus [5] = assay: Antiarthritic activity in Wistar rat assessed as inhibition of FCA-induced mononuclear cell infiltration in synovial tissue of tibio-torsal joint at 6.8 mg/kg, po administered on day 13 post FCA-challenge measured on day 28 by hematoxylin and eosin staining method relative to control; type: functional, organism-based; parameters: dose 6.8 mg/kg
How it was run: (§2)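 Male Wistar rats, arthritis induced by sub-plantar FCA and oral dosing on days 13–28. Animals sacrificed on day 28. Ankle joints fixed 24 h in 10% buffered formalin, decalcified in 5% formic acid, paraffin-embedded and sectioned at 5 μm. H&E-stained sections read by light microscopy for synovial hyperplasia, pannus, joint-space destruction, inflammatory cell infiltration and synovitis.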

Rattus norvegicus [6] = assay: Antiarthritic activity in Wistar rat assessed as inhibition of FCA-induced inflammatory cell infiltration in subcutaneous tissue of tibio-torsal joint at 6.8 mg/kg, po administered on day 13 post FCA-challenge measured on day 28 by hematoxylin and eosin staining method relative to control; type: functional, organism-based; parameters: dose 6.8 mg/kg; how it was run: as §2
[7] = Chemical stability in HCl buffer up to 3 hrs at pH 1.2; type: physicochemical; details: pH 1.2, 3 h
How it was run: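 10 mg prodrug in 100 ml HCl buffer pH 1.2, held at 37 ± 1 °C with occasional stirring. 5 ml aliquots withdrawn over 0–180 min, each replaced with fresh buffer. Samples read directly by UV at 232 nm (intact prodrug) and 259 nm (released diacerein). Triplicate runs.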

[8] = Prodrug conversion in phosphate buffer assessed as diacerein released after 30 mins at pH 7.4; type: physicochemical; details: pH 7.4, 0.5 h
How it was run: (§3)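 Same procedure in phosphate buffer pH 7.4 at 37 °C, followed over 4.5 h. UV read at 230 nm (prodrug remaining) and 258 nm (diacerein released). First-order rate constants taken from plots; mean K and SD from three readings, with half-life derived from these.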

Rattus norvegicus [9] = assay: Antiarthritic activity against FCA-induced arthritis in Wistar rat assessed as increase in body weight at 6.8 mg/kg, po administered from day 13 post FCA-challenge measured after 28 days relative to control; type: functional, organism-based; parameters: dose 6.8 mg/kg; how it was run: as §1
[10] = Half life in Wistar rat small intestine homogenate; type: ADME, tissue-based
How it was run: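 Small intestine from an ether-anaesthetized male Wistar rat, homogenized with its contents and diluted to half with phosphate buffer pH 7.4. Prodrug stock 0.8 ml plus homogenate 0.2 ml, 37 °C for 4.5 h. Centrifuged and filtered, then UV read at 230 nm (prodrug) and 258 nm (diacerein) against phosphate buffer blank. First-order K averaged over three readings.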

[11] = Half life in phosphate buffer at pH 7.4; type: physicochemical; how it was run: as §3
[12] = Chemical stability in HCl buffer over 3 hrs at pH 1.2; details: pH 1.2, 3 h
Stomach = assay: Metabolic stability in Wistar rat stomach homogenate over 4.5 hrs; type: ADME, tissue-based; details: tissue homogenate
How it was run: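 Rat stomach homogenized with its contents and diluted to half with HCl buffer pH 1.2. Prodrug stock 100 μg/ml in HCl buffer; 0.8 ml stock plus 0.2 ml homogenate incubated at 37 °C. Samples centrifuged at 10,000 rpm, 4 °C, 10 min, then filtered. UV read at 232/259 nm against HCl buffer blank; quantified from calibration curves.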

Rattus norvegicus [13] = assay: Antiarthritic activity against FCA-induced arthritis in Wistar rat assessed as increase in body weight at 2.04 mg/kg, po administered from day 13 post FCA-challenge measured after 28 days relative to control; type: functional, organism-based; parameters: dose 2.04 mg/kg; how it was run: as §1
Rattus norvegicus [14] = assay: Antiarthritic activity in Wistar rat assessed as inhibition of FCA-induced subcutaneous inflammation of tibio-torsal joint at 2.04 mg/kg, po administered on day 13 post FCA-challenge measured on day 28 by hematoxylin and eosin staining method relative to control; type: functional, organism-based; parameters: dose 2.04 mg/kg; how it was run: as §2
Rattus norvegicus [15] = assay: Gastrointestinal toxicity against fasted Wistar rat assessed as ulcer index at 20.4 mg/kg, po (reference value: 1.78 +/- 0.6); type: organism-based; parameters: dose 20.4 mg/kg, route oral; details: in vivo
Rattus norvegicus [16] = assay: Antiinflammatory activity in Wistar rat assessed as inhibition of FCA-induced paw edema at 2.04 mg/kg, po administered on days 13 post FCA-challenge measured up to days 28 relative to control; type: functional; how it was run: as §1
Rattus norvegicus [17] = assay: Antiarthritic activity against FCA-induced arthritis in Wistar rat assessed as reduction in joint diameter at 2.04 mg/kg, po administered from day 13 post FCA-challenge measured up to day 28 relative to control; type: functional, organism-based; parameters: dose 2.04 mg/kg; how it was run: as §1
Rattus norvegicus [18] = assay: Antiinflammatory activity in Wistar rat assessed as inhibition of FCA-induced paw edema at 5 mg/kg, po administered on days 13 post FCA-challenge measured up to days 28 relative to control; type: functional; how it was run: as §1
Rattus norvegicus [19] = assay: Gastrointestinal toxicity against fasted Wistar rat assessed as ulcer index at 50 mg/kg, po (reference value: 1.78 +/- 0.6); type: organism-based; parameters: dose 50 mg/kg, route oral; details: in vivo
Rattus norvegicus [20] = assay: Antiarthritic activity in Wistar rat assessed as inhibition of FCA-induced subcutaneous inflammation of tibio-torsal joint at 5 mg/kg, po administered on day 13 post FCA-challenge measured on day 28 by hematoxylin and eosin staining method relative to control; type: functional, organism-based; parameters: dose 5 mg/kg; how it was run: as §2
Rattus norvegicus [21] = assay: Antiarthritic activity against FCA-induced arthritis in Wistar rat assessed as reduction in joint diameter at 5 mg/kg, po administered from day 13 post FCA-challenge measured from day 15 to day 28 relative to control; type: functional, organism-based; parameters: dose 5 mg/kg; how it was run: as §1
Rattus norvegicus [22] = assay: Antiarthritic activity against FCA-induced arthritis in Wistar rat assessed as increase in body weight at 5 mg/kg, po administered from day 13 post FCA-challenge measured after 28 days relative to control; type: functional, organism-based; parameters: dose 5 mg/kg; how it was run: as §1

In the case of CC(=O)Oc1cccc2c1C(=O)c1c(OC(C)=O)cc(C(=O)Oc3cc(C)ccc3C(C)C)cc1C2=O, the Activity (Rattus norvegicus [1]) is reported as “Active”, the UI (Rattus norvegicus [2]) is reported as 4.17 and the inhibition in vivo at 6.8 mg/kg (Rattus norvegicus [3]) is reported as 78.9%. For the same molecule, the logD [4] was 0.565, the inhibition (Rattus norvegicus [5]) was “inactive” and the inhibition (Rattus norvegicus [6]) was “Active”. The Stability [7] was “Stable”, the Drug metabolism [8] was “Active” and the Activity (Rattus norvegicus [9]) was “Active”. For the same molecule, the half-life [10] was 2.8 h, the half-life [11] was 3.22 h and the Stability [12] was “Stable”. For the same molecule, the Stability (Stomach) was “Stable”.

With Cc1ccc(C(C)C)c(O)c1 [THYMOL] the Activity (Rattus norvegicus [13]) was “inactive”, the inhibition (Rattus norvegicus [14]) was “inactive” and the UI (Rattus norvegicus [15]) was 1.98. For the same molecule, the inhibition in vivo at 2.04 mg/kg (Rattus norvegicus [16]) was 9.1% and the Activity (Rattus norvegicus [17]) was “Active”.

Work on CC(=O)Oc1cccc2c1C(=O)c1c(OC(C)=O)cc(C(=O)O)cc1C2=O [DIACEREIN] yielded an inhibition in vivo at 5 mg/kg (Rattus norvegicus [18]) of 56.9%, a logD [4] of 0.46 and a UI (Rattus norvegicus [19]) of 6.03. For the same molecule, the inhibition (Rattus norvegicus [20]) was “inactive”, the Activity (Rattus norvegicus [21]) was “Active” and the Activity (Rattus norvegicus [22]) was “Active”.
